Measured values from ChEMBL document CHEMBL1122641, “Synthesis and pharmacological activity of some 9-substituted delta 8-tetrahydrocannabinol analogues” (1984).

Experiments:
Type in all cases: functional
Mus musculus [1] = experiment: Evaluation of hypothermia (after 1h) resulting from iv administration of compound at dose 10 mg/kg
Outline: (§1)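 Male ICR mice (22-30 g), housed in the laboratory 24 h before treatment; ambient 21-24 °C recorded. Rectal temperature was taken by thermistor probe (inserted 25 mm) just before iv injection of vehicle or drug (0.1 mL/10 g), then at 10-min intervals to 60 min. Value is the pre-injection minus 60-min temperature difference. At least six mice per dose.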

Mus musculus [2] = experiment: Evaluation of spontaneous activity administered by iv route in mice
Outline: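 Male ICR mice (22-30 g), housed 24 h before treatment. Given vehicle or drug iv (0.1 mL/10 g), then immediately placed singly in photocell activity chambers; beam interruptions counted for 10 min. Counts expressed as percent of vehicle control. ED50 (mg/kg) with 95% confidence limits by Litchfield-Wilcoxon method. At least six mice per dose.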

Mus musculus [3] = experiment: Evaluation of hypothermia (after 1h) resulting from iv administration of compound at dose 60 mg/kg; outline: as §1
Mus musculus [4] = experiment: Evaluation of hypothermia (after 1h) resulting from iv administration of compound at dose 30 mg/kg; outline: as §1
Mus musculus [5] = experiment: Evaluation of hypothermia (after 1h) resulting from iv administration of compound at dose 20 mg/kg; outline: as §1
Mus musculus [6] = experiment: Evaluation of hypothermia (after 1h) resulting from iv administration of compound at dose 100 mg/kg; outline: as §1
Mus musculus [7] = experiment: Evaluation of hypothermia (after 1h) resulting from iv administration of compound at dose 40 mg/kg; outline: as §1
Mus musculus [8] = experiment: Evaluation of hypothermia (after 1h) resulting from iv administration of compound at dose 5 mg/kg; outline: as §1

## CCCCCc1cc(O)c2c(c1)OC(C)(C)[C@@H]1CC=C(C(O)CC)CC21 (stereo partly drawn)
Mus musculus [1]
  Hypothermic effect: 0.4
Mus musculus [2]
  ED50: 39 mg/kg
Mus musculus [3]
  Hypothermic effect: 1.3
Mus musculus [4]
  Hypothermic effect: -0.2

## CCCCCc1cc(O)c2c(c1)OC(C)(C)[C@@H]1CC=C(C(C)C)CC21 (stereo partly drawn)
Mus musculus [5]
  Hypothermic effect: 1.2
Mus musculus [2]
  ED50: 26 mg/kg
Mus musculus [3]
  Hypothermic effect: 1.3
Mus musculus [4]
  Hypothermic effect: 0.8

## CCCCCc1cc(O)c2c(c1)OC(C)(C)[C@@H]1CC=C(c3ccccc3)CC21 (stereo partly drawn)
Mus musculus [6]
  Hypothermic effect: 2.2
Mus musculus [2]
  ED50: 67 mg/kg
Mus musculus [3]
  Hypothermic effect: 0.3
Mus musculus [4]
  Hypothermic effect: 1.6

## CCCCCc1cc(O)c2c(c1)OC(C)(C)[C@@H]1CC=C(CCCC)CC21 (stereo partly drawn)
Mus musculus [1]
  Hypothermic effect: 0.3
Mus musculus [2]
  ED50: 32 mg/kg
Mus musculus [3]
  Hypothermic effect: 5
Mus musculus [4]
  Hypothermic effect: 4.3

## CCCCCc1cc(O)c2c(c1)OC(C)(C)[C@@H]1CC=C(C(C)O)CC21 (stereo partly drawn)
Mus musculus [5]
  Hypothermic effect: 0
Mus musculus [2]
  ED50: 27 mg/kg
Mus musculus [4]
  Hypothermic effect: 0.8
Mus musculus [7]
  Hypothermic effect: 1.3

## CCCCCc1cc(O)c2c(c1)OC(C)(C)[C@@H]1CC=C(C)CC21 (stereo partly drawn)
Mus musculus [1]
  Hypothermic effect: 1
Mus musculus [5]
  Hypothermic effect: 3.4
Mus musculus [2]
  ED50: 7.1 mg/kg
Mus musculus [8]
  Hypothermic effect: 0.9

## CCCCCc1cc(O)c2c(c1)OC(C)(C)[C@@H]1CC=C(Cc3ccccc3)CC21 (stereo partly drawn)
Mus musculus [1]
  Hypothermic effect: 1.3
Mus musculus [5]
  Hypothermic effect: 0.9
Mus musculus [2]
  ED50: 32 mg/kg
Mus musculus [3]
  Hypothermic effect: 1.5
Mus musculus [4]
  Hypothermic effect: 1.1

## CCCCCc1cc(O)c2c(c1)OC(C)(C)[C@@H]1CC=C(CCc3ccccc3)CC21 (stereo partly drawn)
Mus musculus [2]
  ED50: 43 mg/kg
Mus musculus [3]
  Hypothermic effect: 0.9
Mus musculus [4]
  Hypothermic effect: 0.3
Mus musculus [7]
  Hypothermic effect: 0.3
